ChEMBL document CHEMBL4376857, “Discovery of Selective Inhibitors of Endoplasmic Reticulum Aminopeptidase 1” (J Med Chem, 2020)
The source made the active and inactive calls. The calls are words filed in the database; no cut-off is given here.

Legend:
[1] = target: T1, Leucyl-cystinyl aminopeptidase (Mus musculus, UniProt Q8C129); assay: Inhibition of recombinant mouse C-terminal His6-tagged IRAP expressed in baculovirus infected BTA-TN-5B1-4 insect cells using L-AMC as substrate measured after 1 hr by fluorescence assay
T1 sequence (Q8C129 whole entry): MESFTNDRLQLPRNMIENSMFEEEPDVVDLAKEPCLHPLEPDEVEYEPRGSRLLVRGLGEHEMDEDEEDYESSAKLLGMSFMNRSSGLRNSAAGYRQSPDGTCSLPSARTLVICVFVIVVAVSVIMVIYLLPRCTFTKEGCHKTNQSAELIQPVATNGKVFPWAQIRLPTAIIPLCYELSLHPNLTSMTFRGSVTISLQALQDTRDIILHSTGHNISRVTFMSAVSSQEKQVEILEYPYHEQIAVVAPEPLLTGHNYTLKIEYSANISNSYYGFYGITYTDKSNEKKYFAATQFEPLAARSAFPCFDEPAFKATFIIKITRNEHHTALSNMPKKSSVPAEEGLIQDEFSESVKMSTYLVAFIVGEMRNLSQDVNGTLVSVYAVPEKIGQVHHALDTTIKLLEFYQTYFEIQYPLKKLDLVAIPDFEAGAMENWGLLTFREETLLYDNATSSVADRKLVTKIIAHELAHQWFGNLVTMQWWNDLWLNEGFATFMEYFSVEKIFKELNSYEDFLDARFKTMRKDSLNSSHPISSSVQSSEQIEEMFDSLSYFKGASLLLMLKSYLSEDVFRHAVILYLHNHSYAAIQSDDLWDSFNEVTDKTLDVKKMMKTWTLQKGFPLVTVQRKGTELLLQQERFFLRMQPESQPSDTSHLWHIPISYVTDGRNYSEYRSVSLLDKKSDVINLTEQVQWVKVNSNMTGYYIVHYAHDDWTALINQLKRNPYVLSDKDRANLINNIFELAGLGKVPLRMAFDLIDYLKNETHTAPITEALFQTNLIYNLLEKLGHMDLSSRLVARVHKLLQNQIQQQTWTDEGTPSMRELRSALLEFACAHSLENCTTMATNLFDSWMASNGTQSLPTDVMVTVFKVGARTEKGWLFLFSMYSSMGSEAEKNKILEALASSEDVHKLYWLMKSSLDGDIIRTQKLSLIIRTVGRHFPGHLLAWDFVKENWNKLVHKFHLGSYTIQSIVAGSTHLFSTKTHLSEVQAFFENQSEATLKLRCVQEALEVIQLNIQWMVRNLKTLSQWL

[2] = target: T2, Antigen peptide transporter 1/2 (Homo sapiens) (UniProt Q03518+Q03519); assay: (§1) Inhibition of TAP1/2 in human HeLa cells stably expressing H-2 Kb infected with vaccinia virus containing Ub-SIINFEKL epitope assessed as suppression of Ub-SIINFEKL binding to MHC1 H-2 Kb at cell surface by measuring reduction in 25D1 staining measured after 16 to 24 hrs by flow cytometric method; assay type: cell-based
[3] = target: T3, Endoplasmic reticulum aminopeptidase 1 (Homo sapiens, UniProt Q9NZ08); assay: Activation of recombinant human C-terminal His6-tagged ERAP1 expressed in baculovirus infected BTA-TN-5B1-4 insect cells assessed as increase in Vmax/[…] ratio using varying levels of L-pNA as substrate incubated for 1 hr and measured for 5 to 10 mins by […] Michaelis-Menten equation analysis relative to control
T3 sequence (Q9NZ08 whole entry): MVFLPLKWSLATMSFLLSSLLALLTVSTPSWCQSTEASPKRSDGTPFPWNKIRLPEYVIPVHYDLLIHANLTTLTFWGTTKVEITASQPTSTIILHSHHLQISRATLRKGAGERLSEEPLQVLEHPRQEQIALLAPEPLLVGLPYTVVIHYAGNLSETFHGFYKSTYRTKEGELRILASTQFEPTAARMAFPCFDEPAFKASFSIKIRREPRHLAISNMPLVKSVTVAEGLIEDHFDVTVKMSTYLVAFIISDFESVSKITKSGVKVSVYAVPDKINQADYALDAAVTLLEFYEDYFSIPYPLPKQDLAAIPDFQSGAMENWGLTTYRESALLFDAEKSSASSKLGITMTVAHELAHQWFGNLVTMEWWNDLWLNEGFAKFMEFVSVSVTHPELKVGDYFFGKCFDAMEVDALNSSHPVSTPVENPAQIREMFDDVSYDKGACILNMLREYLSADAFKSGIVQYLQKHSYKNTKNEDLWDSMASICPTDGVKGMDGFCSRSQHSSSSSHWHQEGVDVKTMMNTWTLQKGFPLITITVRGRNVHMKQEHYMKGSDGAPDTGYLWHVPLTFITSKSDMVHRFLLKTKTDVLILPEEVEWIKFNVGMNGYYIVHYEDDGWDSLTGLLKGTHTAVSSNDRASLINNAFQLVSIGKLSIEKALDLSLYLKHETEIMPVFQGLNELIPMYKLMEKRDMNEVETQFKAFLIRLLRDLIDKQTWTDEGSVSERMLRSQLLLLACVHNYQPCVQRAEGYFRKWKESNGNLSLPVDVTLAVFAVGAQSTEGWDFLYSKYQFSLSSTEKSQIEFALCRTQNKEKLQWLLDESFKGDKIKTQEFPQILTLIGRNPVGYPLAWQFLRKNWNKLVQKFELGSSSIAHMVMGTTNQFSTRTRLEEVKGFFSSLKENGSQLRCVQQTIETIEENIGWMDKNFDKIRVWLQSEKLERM
Summary of the method: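 ERAP1 initial rates measured under steady-state conditions with the chromogenic substrate leucine p-nitroanilide (L-pNA), allowing a wide substrate range, across several compound concentrations. Rate-versus-substrate curves were fit to an allosteric Michaelis-Menten equation with a Hill coefficient to give V_max and K_half at each compound level. Activity was expressed as V_max/K_half relative to no-compound control.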

[4] = target: T3, Endoplasmic reticulum aminopeptidase 1; assay: Inhibition of recombinant human C-terminal His6-tagged ERAP1 expressed in baculovirus infected BTA-TN-5B1-4 insect cells using WRCYEKMALK as substrate measured after 10 mins by LC-MS analysis
[5] = Activation of recombinant human C-terminal His6-tagged ERAP1 allele 2 mutant expressed in baculovirus infected BTA-TN-5B1-4 insect cells using L-AMC as substrate measured after 1 hr by fluorescence assay
[6] = target: T3, Endoplasmic reticulum aminopeptidase 1; assay: Activation of recombinant human C-terminal His6-tagged ERAP1 expressed in baculovirus infected BTA-TN-5B1-4 insect cells using L-AMC as substrate measured after 1 hr by fluorescence assay
[7] = target: T3, Endoplasmic reticulum aminopeptidase 1; assay: Competitive inhibition of recombinant human C-terminal His6-tagged ERAP1 expressed in baculovirus infected BTA-TN-5B1-4 insect cells using varying levels of LVAFKARKF as substrate measured at 2.5 mins interval for 20 mins by ABTS reagent based horseradish peroxidase-coupled Michaelis-Menten equation analysis
[8] = Activation of recombinant human C-terminal His6-tagged ERAP1 allele 3 mutant expressed in baculovirus infected BTA-TN-5B1-4 insect cells using L-AMC as substrate measured after 1 hr by fluorescence assay
[9] = Activation of recombinant human C-terminal His6-tagged ERAP1 5-SNP mutant expressed in baculovirus infected BTA-TN-5B1-4 insect cells using L-AMC as substrate measured after 1 hr by fluorescence assay
[10] = target: T2, Antigen peptide transporter 1/2 (Homo sapiens); assay: as §1, with “staining at 50 uM” for “staining”; assay type: cell-based
[11] = target: T3, Endoplasmic reticulum aminopeptidase 1; assay: as §1, with “ERAP1” for “TAP1/2”, “ss-LEQLE-SIINFEKL” for “Ub-SIINFEKL”; assay type: cell-based
[12] = target: T3, Endoplasmic reticulum aminopeptidase 1; assay: Activation of recombinant human C-terminal His6-tagged ERAP1 expressed in baculovirus infected BTA-TN-5B1-4 insect cells at 10.7 uM using L-AMC as substrate measured after 1 hr by fluorescence assay relative to control
[13] = target: T3, Endoplasmic reticulum aminopeptidase 1; assay: Competitive inhibition of recombinant human C-terminal His6-tagged ERAP1 expressed in baculovirus infected BTA-TN-5B1-4 insect cells using varying levels of L-pNA as substrate incubated for 1 hr and measured for 5 to 10 mins by […] Michaelis-Menten equation analysis
[14] = target: T3, Endoplasmic reticulum aminopeptidase 1; assay: Inhibition of recombinant human C-terminal His6-tagged ERAP1 expressed in baculovirus infected BTA-TN-5B1-4 insect cells using L-AMC as substrate measured after 1 hr by fluorescence assay

O=C(O)c1ccc(Cl)c(S(=O)(=O)Nc2cc(C(F)(F)F)ccc2N2CCCCC2)c1
IC50 [1]: > 200 µM

COc1ccc(C(=O)O)cc1S(=O)(=O)Nc1cc(C(F)(F)F)ccc1N1CCN(C)CC1
IC50 [1]: > 200 µM

COc1ccc(C(=O)O)cc1S(=O)(=O)Nc1cc(C)ccc1N1CCCCC1
IC50 [1]: > 200 µM

COC(=O)c1ccc(OC)c(S(=O)(=O)Nc2cc(C(F)(F)F)ccc2N2CCCCC2)c1
inhibition [2]: Active | IC50 [1]: > 200 µM

COc1ccc(C(=O)O)cc1S(=O)(=O)Nc1ccccc1N1CCCCC1
IC50 [1]: > 200 µM

COc1ccc(C(=O)O)cc1S(=O)(=O)Nc1cc(C(F)(F)F)ccc1N1CCCCC1
fold change (FC) [3]: < 1.8 | IC50 [4]: 5.3 µM | AC50 [5]: 0.88 µM | AC50 [6]: 4.1 µM | Ki [7]: 3.8 µM | inhibition (INH) ([1]; mouse, 1 h): Not Active | AC50 [8]: 3.1 µM | AC50 [9]: 2.7 µM | inhibition [10]: inactive | IC50 [11]: 1 µM | Activity [12]: > 40%

CC(C)C[C@H](N)CS
inhibition [10]: inactive

O=C(O)c1ccc(Br)c(S(=O)(=O)Nc2cc(C(F)(F)F)ccc2N2CCCCC2)c1
IC50 [1]: > 200 µM

O=C(O)c1cccc(S(=O)(=O)Nc2cc(C(F)(F)F)ccc2N2CCCCC2)c1
IC50 [1]: > 200 µM

COc1ccc(C(=O)O)cc1S(=O)(=O)Nc1cc(F)ccc1N1CCCCC1
IC50 [1]: > 200 µM

N=C(NCCc1c[nH]c2ccccc12)NS(=O)(=O)c1cc(F)ccc1F
Ki [13]: 51.7 µM | IC50 [14]: 9.2 µM | inhibition [10]: Active
